How the values were obtained:
Adenosine receptor A1 [1] = target: T1, Adenosine receptor A1 (Homo sapiens, UniProt P30542); assay: Displacement of [3H]CCPA from human adenosine receptor A1 expressed in CHO cell membranes incubated for 90 mins by radioligand competition assay; parameters: species or system Cell membrane
T1 sequence (P30542 whole entry): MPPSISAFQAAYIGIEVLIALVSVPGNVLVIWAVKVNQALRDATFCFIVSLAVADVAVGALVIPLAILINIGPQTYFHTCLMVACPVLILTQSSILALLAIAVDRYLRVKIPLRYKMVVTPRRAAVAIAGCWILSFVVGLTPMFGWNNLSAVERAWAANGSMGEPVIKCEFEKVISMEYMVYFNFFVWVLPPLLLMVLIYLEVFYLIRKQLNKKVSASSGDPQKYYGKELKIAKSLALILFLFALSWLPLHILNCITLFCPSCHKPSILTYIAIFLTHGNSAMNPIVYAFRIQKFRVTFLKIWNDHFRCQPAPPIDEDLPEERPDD

Adenosine receptor A1 [2] = target: T2, Adenosine receptor A1 (Rattus norvegicus, UniProt P25099); assay: Displacement of [3H]CCPA from adenosine receptor A1 in rat brain cortex membranes incubated for 90 mins by radioligand competition assay; format: cell membranes, Cell membrane
T2 sequence (P25099 whole entry): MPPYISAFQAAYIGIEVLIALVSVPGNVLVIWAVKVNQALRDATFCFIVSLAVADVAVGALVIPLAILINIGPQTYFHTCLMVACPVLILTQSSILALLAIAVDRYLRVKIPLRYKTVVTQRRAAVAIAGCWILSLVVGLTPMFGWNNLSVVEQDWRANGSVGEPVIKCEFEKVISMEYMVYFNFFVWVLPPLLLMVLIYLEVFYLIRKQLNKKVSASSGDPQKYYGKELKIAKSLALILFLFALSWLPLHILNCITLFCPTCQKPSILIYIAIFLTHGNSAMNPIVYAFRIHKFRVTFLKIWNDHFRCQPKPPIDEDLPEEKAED

Adenosine receptor A2a [3] = target: T3, Adenosine receptor A2a (Homo sapiens, UniProt P29274); assay: Displacement of [3H]MSX2 from human adenosine receptor A2A expressed in HEK293 cell membranes incubated for 30 mins by radioligand competition assay; parameters: species or system Cell membrane
T3 sequence (P29274 whole entry): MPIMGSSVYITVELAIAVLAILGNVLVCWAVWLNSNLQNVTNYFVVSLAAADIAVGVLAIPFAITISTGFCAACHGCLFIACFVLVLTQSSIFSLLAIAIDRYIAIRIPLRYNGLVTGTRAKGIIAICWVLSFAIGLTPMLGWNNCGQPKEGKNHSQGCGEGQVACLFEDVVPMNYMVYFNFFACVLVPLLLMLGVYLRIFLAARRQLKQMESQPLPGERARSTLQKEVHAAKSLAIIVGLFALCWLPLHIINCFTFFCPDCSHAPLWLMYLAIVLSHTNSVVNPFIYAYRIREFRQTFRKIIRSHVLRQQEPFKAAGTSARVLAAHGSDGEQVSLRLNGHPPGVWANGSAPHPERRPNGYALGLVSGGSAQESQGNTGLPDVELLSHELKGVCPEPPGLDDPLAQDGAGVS

Adenosine receptor A2a [4] = target: Adenosine receptor A2a (Rattus norvegicus, UniProt P30543); assay: Displacement of [3H]MSX2 from adenosine receptor A2A in rat brain striatum membranes incubated for 30 mins by radioligand competition assay; format: cell membranes, Cell membrane
Adenosine receptor A2a (Rattus norvegicus, UniProt P30543), sequence (P30543 whole entry): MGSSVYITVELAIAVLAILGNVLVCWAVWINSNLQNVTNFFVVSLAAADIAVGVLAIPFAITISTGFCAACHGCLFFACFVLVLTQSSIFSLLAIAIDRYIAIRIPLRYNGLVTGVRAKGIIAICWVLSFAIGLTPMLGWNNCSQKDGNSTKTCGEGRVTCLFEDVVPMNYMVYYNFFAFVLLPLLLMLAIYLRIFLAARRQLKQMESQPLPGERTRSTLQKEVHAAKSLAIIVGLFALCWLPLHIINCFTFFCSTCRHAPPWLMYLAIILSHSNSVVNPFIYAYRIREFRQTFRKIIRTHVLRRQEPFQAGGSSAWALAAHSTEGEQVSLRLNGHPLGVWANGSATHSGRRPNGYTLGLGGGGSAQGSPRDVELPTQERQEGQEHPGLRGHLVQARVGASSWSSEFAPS

Adenosine receptor A2b = target: T4, Adenosine receptor A2b (Homo sapiens, UniProt P29275); assay: Displacement of [3H]PSB-603 from human adenosine receptor A2B expressed in CHO cell membranes incubated for 75 mins by radioligand competition assay; parameters: species or system Cell membrane
T4 sequence (P29275 whole entry): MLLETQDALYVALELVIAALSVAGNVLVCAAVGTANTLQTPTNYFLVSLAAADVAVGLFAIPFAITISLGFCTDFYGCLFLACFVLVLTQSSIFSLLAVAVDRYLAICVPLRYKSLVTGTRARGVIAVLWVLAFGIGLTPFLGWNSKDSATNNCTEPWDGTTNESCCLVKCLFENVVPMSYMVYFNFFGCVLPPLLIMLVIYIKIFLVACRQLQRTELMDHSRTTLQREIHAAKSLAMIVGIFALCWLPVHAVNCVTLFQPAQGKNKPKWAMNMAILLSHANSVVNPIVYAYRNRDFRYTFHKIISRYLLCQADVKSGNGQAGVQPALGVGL

Adenosine receptor A3 [5] = target: T5, Adenosine receptor A3 (Homo sapiens, UniProt P0DMS8); assay: Displacement of [3H]PSB-11 from human adenosine receptor A3 expressed in CHO cell membranes incubated for 60 mins by radioligand competition assay; parameters: species or system Cell membrane
T5 sequence (P0DMS8 whole entry): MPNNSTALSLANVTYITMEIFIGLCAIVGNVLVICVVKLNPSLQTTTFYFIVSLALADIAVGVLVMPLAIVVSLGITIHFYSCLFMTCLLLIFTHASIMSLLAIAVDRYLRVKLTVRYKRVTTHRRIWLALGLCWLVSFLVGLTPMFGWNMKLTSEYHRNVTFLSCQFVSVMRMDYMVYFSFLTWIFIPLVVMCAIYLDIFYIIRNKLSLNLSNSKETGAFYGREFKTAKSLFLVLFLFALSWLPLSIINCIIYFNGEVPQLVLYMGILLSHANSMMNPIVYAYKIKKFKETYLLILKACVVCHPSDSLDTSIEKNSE

Adenosine receptor A3 [6] = target: T6, Adenosine receptor A3 (Rattus norvegicus, UniProt P28647); assay: Displacement of [3H]NECA from rat adenosine receptor A3 expressed in CHO cell membranes incubated for 60 mins by radioligand competition assay; parameters: species or system Cell membrane
T6 sequence (P28647 whole entry): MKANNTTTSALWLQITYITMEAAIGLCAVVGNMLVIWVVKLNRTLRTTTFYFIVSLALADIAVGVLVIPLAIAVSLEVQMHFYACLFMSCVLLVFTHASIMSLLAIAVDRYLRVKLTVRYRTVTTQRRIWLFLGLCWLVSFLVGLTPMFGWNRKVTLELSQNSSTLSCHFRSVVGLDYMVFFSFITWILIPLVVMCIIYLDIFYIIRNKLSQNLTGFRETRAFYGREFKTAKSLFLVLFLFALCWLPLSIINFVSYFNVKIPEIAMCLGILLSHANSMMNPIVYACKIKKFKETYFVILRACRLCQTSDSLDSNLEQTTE

[7] = target: T7, Adenosine receptor A1 (Rattus norvegicus) (UniProt P25099); assay: Displacement of [3H]CCPA from adenosine receptor A1 in rat brain cortex membranes at 0.1 uM incubated for 90 mins by radioligand competition assay; details: Cell membrane
T7 sequence (whole entry): T2 sequence (P25099 whole entry)
How it was run: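 A1 competition binding with [3H]CCPA, 0.5 nM. Membranes: CHO cells expressing human A1, or rat brain cortex. Membranes preincubated 20 min with adenosine deaminase (2 U/mL per mg protein). Incubation 90 min at rt in 50 mM Tris-HCl pH 7.4 with 2.5% final DMSO. Nonspecific binding defined by 10 µM 2-chloroadenosine. GF/B filtration, scintillation counting.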

[8] = target: Adenosine receptor A2a (Rattus norvegicus) (UniProt P30543); assay: Displacement of [3H]MSX2 from adenosine receptor A2A in rat brain striatum membranes at 0.1 uM incubated for 30 mins by radioligand competition assay relative to control; details: Cell membrane
Adenosine receptor A2a (Rattus norvegicus), sequence (P30543 whole entry): as the sequence (P30543 whole entry) above
How it was run: (§1)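 A2A binding, [3H]MSX-2 1.0 nM. Membranes: rat brain striatum, or HEK293 cells expressing human A2A. Adenosine deaminase preincubation 20 min, then 30 min at rt in 50 mM Tris-HCl pH 7.4 with 2.5% DMSO. Nonspecific binding defined by 50 µM NECA. GF/B filtration, scintillation counting. Single-concentration percent inhibition, ≥3 experiments in duplicate or triplicate.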

Adenosine receptor A2a [9] = target: T3, Adenosine receptor A2a; assay: Displacement of [3H]MSX2 from human adenosine receptor A2A expressed in HEK293 cell membranes at 0.1 uM incubated for 30 mins by radioligand competition assay relative to control; details: Cell membrane; how it was run: as §1
[10] = target: T8, Adenosine receptor A2b (Homo sapiens) (UniProt P29275); assay: Displacement of [3H]PSB-603 from human adenosine receptor A2B expressed in CHO cell membranes at 0.1 uM incubated for 75 mins by radioligand competition assay relative to control; details: Cell membrane
T8 sequence (whole entry): T4 sequence (P29275 whole entry)
How it was run: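 CHO membranes expressing human or rat A2B, [3H]PSB-603 0.3 nM. Nonspecific binding defined by 10 µM DPCPX. Preincubated 20 min with adenosine deaminase, then 75 min at rt in Tris-HCl pH 7.4 with 2.5% DMSO. Filters washed with ice-cold 50 mM Tris-HCl containing 0.1% BSA; scintillation counting.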

[11] = target: T9, Adenosine receptor A3 (Homo sapiens) (UniProt P0DMS8); assay: Displacement of [3H]PSB-11 from human adenosine receptor A3 expressed in CHO cell membranes at 0.1 uM incubated for 60 mins by radioligand competition assay; details: Cell membrane, filed as antagonist, dose 0.1 µM
T9 sequence (whole entry): T5 sequence (P0DMS8 whole entry)
How it was run: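 CHO membranes expressing human A3, [3H]PSB-11 0.5 nM. Nonspecific binding defined by 100 µM R-PIA. Adenosine deaminase preincubation 20 min, then 60 min at rt in 50 mM Tris-HCl pH 7.4 with 2.5% DMSO. Filtered on GF/B, scintillation counted.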

[12] = in the assay text read “at 1 uM” for “at 0.1 uM”

Structure (SMILES)	Ki (Adenosine receptor A1 [1]) [µM]	Ki (Adenosine receptor A1 [2]) [µM]	Ki (Adenosine receptor A2a [3]) [µM]	Ki (Adenosine receptor A2a [4]) [µM]	Ki (Adenosine receptor A2b) [µM]	Ki (Adenosine receptor A3 [5]) [µM]	Ki (Adenosine receptor A3 [6]) [µM]	inhibition ([7]; filed as antagonist) [%]	inhibition [8] [%]	inhibition (Adenosine receptor A2a [9]; [12]) [%]	inhibition [10] [%]	inhibition [7] [%]	inhibition (Adenosine receptor A2a [9]; filed as antagonist, in the assay text read “1 uM” for “0.1 uM”) [%]	inhibition [11] [%]
Cc1ccc(-n2c(-c3sc(NC(=O)c4ccccc4)nc3-c3ccccc3)nc3ccccc3c2=O)cc1	> 1	> 1	> 1	> 1	> 0.1	0.00905	0.806	23	17					
COc1cc(-c2nc(NC(C)=O)sc2-c2ccncc2)cc(OC)c1OC					3.2									
O=C(Nc1nc(-c2ccccc2)c(-c2nc3ccccc3c(=O)n2-c2ccccc2)s1)c1ccco1	> 1	> 1	> 1	> 1	> 0.1	0.129			33	5	1	26		
COc1ccc(C(=O)Nc2nc(-c3ccccc3)c(-c3nc4ccccc4c(=O)n3-c3ccccc3)s2)cc1	> 1	> 1	> 1	> 1	> 0.1	0.174		11	1	20				
COc1ccc(C(=O)Nc2nc(-c3ccccc3)c(C(=O)c3ccccc3)s2)cc1	0.0367	0.00147	> 1	> 1	> 0.1	0.0254	> 1		32		2		41	
O=C(Nc1nc(-c2ccccc2)c(-c2nc3ccccc3c(=O)n2-c2ccc(Cl)cc2)s1)c1ccco1	> 1	> 1	> 1	> 1	> 0.1	0.0483	0.607		14	8	1	24		
CCCCn1c(=O)c2[nH]c(C34CC5CC(CC3C5)C4)nc2n(CCCO)c1=O		0.000124		0.552	0.187	2.3	6.5							
COc1ccc(-n2c(-c3sc(NC(=O)c4ccccc4)nc3-c3ccccc3)nc3ccccc3c2=O)cc1	> 1	> 1	> 1	> 1	> 0.1	0.00823	1.32	10	17	3				
O=C(Nc1nc(-c2ccccc2)c(C(=O)c2ccc(F)cc2F)s1)c1ccco1	0.178	0.00669	0.132	0.0733	> 0.1	0.124					15			100
CC[C@@H]1CN2C(=O)N(C)c3nc(-c4ccccc4)[nH]c3C2=N1			0.108		3.7		> 10							

Source: ChEMBL document CHEMBL4680130, “Substituted 4-phenylthiazoles: Development of potent and selective A, A and dual A/A adenosine receptor antagonists” (Eur J Med Chem, 2020)
